Results reported in ChEMBL document CHEMBL4613245, “Arenicolins: C-Glycosylated Depsides from Penicillium arenicola” (J Nat Prod, 2020).
pIC50: −log10 of the molar value. Activity calls are given as the source filed them. The calls are words filed in the database; no cut-off is given here.

How the values were obtained:
Staphylococcus aureus = test: Antibacterial activity against Staphylococcus aureus ATCC 43300 at 100 ug/ml incubated for 24 to 48 hrs; type: functional, organism-based
Procedure, shortened: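 Agar well diffusion: sample dissolved in DMSO at 0.1 mg/mL, 10 μL applied to a 4 mm well cut in YM agar seeded with an overnight S. aureus ATCC 43300 culture; plates held at 37 °C and read for inhibition zones after 24–48 h.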

HCT-116 [1] = test: Cytotoxicity against human HCT116 cells after 48 hrs by CellTiter-Glo assay; type: functional, cell-based; details: for pIC50: HCT-116, 48 h
Procedure, shortened: (§1)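 Cells plated at 2000/well and preincubated 2 h, then exposed for 48 h to serial dilutions from 0.3 to 30.0 μM. Controls were 5-FU (positive) and fresh medium (negative). Each concentration ran in triplicate, and viability was read by CellTiter-Glo luminescence per the kit protocol.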

IMR-32 [2] = test: Cytotoxicity against human IMR32 cells after 48 hrs by CellTiter-Glo assay; type: functional, cell-based; details: for pIC50: IMR-32, 48 h; procedure, shortened: as §1
BT-474 [3] = test: Cytotoxicity against human BT474 cells after 48 hrs by CellTiter-Glo assay; type: functional, cell-based; procedure, shortened: as §1
Candida albicans = test: Antifungal activity against Candida albicans ATCC 10231 at 100 ug/ml measured at 24 hrs by agar well diffusion method
Cryptococcus neoformans = test: Antifungal activity against Cryptococcus neoformans H99 at 100 ug/ml measured at 48 hrs by agar well diffusion method; details: var grubii H99
HCT-116 [4] = test: Cytotoxicity against human HCT116 cells up to 30 uM after 48 hrs by CellTiter-Glo assay; type: functional, cell-based; procedure, shortened: as §1
IMR-32 [5] = test: Cytotoxicity against human IMR32 cells up to 30 uM after 48 hrs by CellTiter-Glo assay; type: functional, cell-based; procedure, shortened: as §1
BT-474 [6] = test: Cytotoxicity against human BT474 cells up to 30 uM after 48 hrs by CellTiter-Glo assay; type: functional, cell-based; procedure, shortened: as §1

| Structure (SMILES) | Activity (Staphylococcus aureus) | Activity (HCT-116 [1]) | pIC50 (HCT-116 [1]) | Activity (IMR-32 [2]) | pIC50 (IMR-32 [2]) | Activity (BT-474 [3]) | pIC50 (BT-474 [3]; BT-474, 48 h) | Activity (Candida albicans) | Activity (Cryptococcus neoformans) | Activity (HCT-116 [4]) | Activity (IMR-32 [5]) | Activity (BT-474 [6]) |
| --- | --- | --- | --- | --- | --- | --- | --- | --- | --- | --- | --- | --- |
| CCCCCCCc1cc(OC(=O)c2c(CCCCCCC)cc(O)c([C@@H]3O[C@H](CO)[C@@H](O)[C@H](O)[C@H]3O)c2O)cc(O)c1C(=O)O[C@@H]1C(=O)C(CO)=C[C@@H](O)[C@H]1O | inactive | Dose-dependent effect | 5.14 | Dose-dependent effect | 5.22 | Dose-dependent effect | 5.01 | inactive | inactive | – | – | – |
| O=c1[nH]cc(F)c(=O)[nH]1 [FLUOROURACIL] | – | – | 5.19 | – | 5.24 | – | – | – | – | – | – | – |
| CCCCCCCc1cc(OC(=O)c2c(CCCCCCC)cc(O)c([C@@H]3O[C@H](CO)[C@@H](O)[C@H](O)[C@H]3O)c2O)cc(O)c1C(=O)O | inactive | – | – | – | – | – | – | inactive | inactive | inactive | inactive | inactive |
